HSF1 inhib: HSF1 inhibition. NIH3T3-HGL HSE-luciferase, MG132-induced, luminescence 8 h; hits give low values. 300,000 compounds, 0.77% hits. activity change, negative = inhibition, % at 7.5 µM (by protocol). AID 2098;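 active means more than half of replicate wells show activity change below -50%, luminescence cut by over half; inconclusive means some wells, but at most half, below -50%; inactive means no replicate well below -50%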;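 further: luciferase reports HSF-1 transcriptional activity via heat shock element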
Hsp70 activator: Hsp70 transcriptional activation, primary screen. HeLa Hsp70 promoter luciferase reporter, luminescence; scaled: vehicle 0, proteasome-inhibitor control 100%. activation, % at 10 µM. 200,000 compounds, 0.04% hits. AID 1203;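 active means activation above the mean across all tested compounds plus 3 SD, cutoff set per campaign, cut at about 5.5% in these data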
T cruzi repl: blocks replication of Trypanosoma cruzi; T. cruzi beta-gal in NIH3T3, luminescence, 90 h; inhibition, % (concentration not given with the values); 300,000 compounds, 1.4% hits;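 active means mean inhibition across valid replicates above about 55%, limit read from the data; inconclusive means mean below that limit but half or more replicates reach it; inactive means mean below it, under half of replicates reach it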;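 further: signal also drops with host cell toxicity which is not excluded here; higher percent means less beta-gal luminescence so fewer parasites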
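System – NIH/3T3 host cells with β-galactosidase reporter T. cruzi · Doses – single 50 nL compound addition per well in DMSO · Reagent – 5000 T. cruzi trypomastigotes/well · Medium – Low-serum DMEM with 2% FBS · Timing – ≥90 h infection period, 3 h prior cell attachment · Evaluation – parasite load inhibition, % · Technique – GalScreen luminescence, 60 min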
HSF1 activator: increases HSF-1 driven luciferase reporter signal. NIH3T3-HGL HSF-1 luciferase reporter, MG132, 8 h; 100% = twice DMSO control signal. activation, % at 9 µM. 300,000 compounds, 1.7% hits;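 active means mean replicate activation of at least 50% with a set share of replicates each reaching 50%; inconclusive means only one of those two conditions met; inactive means mean below 50% and too few replicates reaching it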
L major viab: Leishmania major promastigote growth inhibition; Leishmania major promastigotes, resazurin fluorescence viability; inhibition, % at 10 µM; 200,000 compounds, 9% hits; in the data active means inhibition above about 50%;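 further: promastigotes grown with compound for 44 hours at 28 °C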
Of the large screens only hits and unclear results are named; the others gave an inactive call. Only a selection was taken, and hits are over-represented in it overall.

O=C(Nc1ccc2oc(-c3ccccc3F)nc2c1)c1ccc2c(c1)OCCO2	L major viab 66
Cc1nn(CCCC(=O)Nc2cc(Oc3ccccc3)cc([N+](=O)[O-])c2)c(C)c1[N+](=O)[O-]	L major viab 99
CCOC(=O)C1=NN(c2ccccc2)C2=NC(C)=C(C(=O)OC)C(c3ccc(C)cc3)N12 (stereo not given)	none
O=C(Nc1ccccc1F)C1CCN(S(=O)(=O)c2cccnc2)CC1	none (no result: Hsp70 activator, L major viab)
NC(CSCc1cccc(Br)c1)C(=O)O (stereo not given)	HSF1 activator 79
O=C(c1ccc2c(=O)n(Cc3ccccc3)c(=S)[nH]c2c1)N1CCOCC1	HSF1 inhib -87 (no result: Hsp70 activator, L major viab)
Cc1ccc(S(=O)(=O)NC(=O)Nc2ccc(OC(F)F)cc2)cc1	none (no result: Hsp70 activator, L major viab)
COc1nc(-c2ccccc2)cc(-c2ccc(OC)c(OC)c2)n1	L major viab 61 (no result: HSF1 inhib, T cruzi repl, HSF1 activator)
CC(=O)c1ccc(N2CCN(CC3CCCCC3)CC2)cc1	none (no result: Hsp70 activator, L major viab)
COc1ccc(Br)c(C(=O)N2CCN(S(=O)(=O)c3cccs3)CC2)c1	none (no result: Hsp70 activator, L major viab)
CCN1C(=O)/C(=C\C(=O)c2cccs2)c2cc(Br)ccc21	L major viab 99.9
Cc1[nH]nc2c1C(c1ccsc1)C(C#N)=C(N)O2 (stereo not given)	L major viab 57
Cc1ccc(OCC(=O)NCCc2c[nH]c3ccccc23)cc1	none
Cc1cc(N/N=C/c2ccc(F)cc2)nc(NCc2ccccc2)n1	none (no result: Hsp70 activator, L major viab)
CN1C(=O)C2(Oc3ccccc3C3CC(c4ccccc4)=NN32)c2ccccc21 (stereo not given)	HSF1 activator 76.2
Cc1nc(C(=O)NC2CCCCC2)sc1C1(C)CC(c2cccc([N+](=O)[O-])c2)=NO1 (stereo not given)	none (no result: Hsp70 activator, L major viab)
CC1=C(C#N)C(c2cn(-c3ccccc3)nc2-c2cccs2)C(C#N)=C(C)N1	T cruzi repl inconclusive, L major viab 66
CN1CCN(c2ccc(S(=O)(=O)N3CCCCC3)cc2[N+](=O)[O-])CC1	T cruzi repl 68
O=C(Nc1cc(S(=O)(=O)N2CCOCC2)ccc1-n1cncn1)c1ccc(Cl)cc1	T cruzi repl 63 (no result: Hsp70 activator, L major viab)
Cc1nc2ccc(NC(=O)C3CCN(S(=O)(=O)c4cccs4)CC3)cc2s1	L major viab 65.3
COc1cccc(OC)c1OCCCNC1CCCC1	none (no result: Hsp70 activator, L major viab)
COc1ccc2oc(C(=O)OCC(=O)N(C)CC(=O)Nc3ccc(C)cc3)c(C)c2c1	HSF1 inhib -51 (no result: Hsp70 activator, L major viab)
COc1cc(NC2=Nc3cccc4cccc2c34)cc(OC)c1OC	L major viab 56
Cc1nc2ccccn2c1C(=O)/C=C/c1cccc([N+](=O)[O-])c1	L major viab 98.2
Cc1cccc(N(C(=O)CNC(=O)c2ccco2)C(C(=O)NC2CCCCC2)c2cccnc2)c1 (stereo not given)	none (no result: Hsp70 activator, L major viab)
CCn1c2ccccc2c2cc(NC(=O)COc3ccccc3)ccc21	none
Cc1ccc(NC(=O)/C=C/c2ccc3c(c2)OCO3)cc1S(=O)(=O)N1CCOCC1	none
Cc1cccc(C(=O)O/N=C(\N)CS(=O)(=O)c2ccccc2)c1	none (no result: Hsp70 activator, L major viab)
C=C(C)CN(CC)c1nc(N)c2c(N)nc3c(c2c1C#N)CC(=O)N3C12CC3CC(CC(C3)C1)C2	T cruzi repl 56.9, HSF1 activator 54.7, L major viab 90.2
CC(=O)c1ccc(NC(=S)N2C(C)CCCC2C)cc1 (stereo not given)	HSF1 activator 59
CC(C)(C)c1ccc(CN(Cc2ccccc2)C(c2ccccn2)c2nnnn2C(C)(C)C)cc1 (stereo not given)	T cruzi repl 62, L major viab 77
Cc1ccc2c(c1)C(c1ccc([N+](=O)[O-])cc1)=NNC(c1ccc(Br)cc1)=N2	L major viab 53
CCOC(=O)c1c(NC(=O)CSc2nnc(-c3ccncc3)n2Cc2ccco2)sc(C)c1C	T cruzi repl 70, L major viab 56
CCN(CC)S(=O)(=O)c1cccc(-c2cn3cc(C)ccc3n2)c1	L major viab 85
COc1cc(C(=O)NCCCc2nc3ccccc3n2Cc2cc(C)ccc2C)cc(OC)c1OC	L major viab 69
COc1ccc(NC(=O)Cc2c(SC)c3ccccc3n2Cc2ccccc2)cc1	none
Cc1ccc(S(=O)(=O)N(Cc2ccc(C(F)(F)F)cc2)C(=O)N2CCN(C)CC2)cc1	none (no result: Hsp70 activator, L major viab)
Cc1nn(Cc2ccc(F)cc2)c(C)c1NC(=O)c1cnn2c1NC(c1cccs1)CC2C(F)(F)F (stereo not given)	none
COc1ccccc1/C=C/C=N/NC(=O)c1cccs1	HSF1 activator 61 (no result: Hsp70 activator, L major viab)
Cc1ccc(OCCCCn2cnc3ccccc32)cc1	HSF1 inhib -79
Cc1sc(NC(=O)c2ccc(Br)s2)c(C(N)=O)c1C	HSF1 activator 61
CCOc1ccc(NS(=O)(=O)c2cc(NC(=O)c3cccc(C)c3)ccc2Cl)cc1	L major viab 99.2
O=c1c(Cl)c(Cl)cnn1Cc1ccccc1Cl	L major viab 76
COc1ccccc1N/C(=N/S(=O)(=O)c1ccc(C)cc1)c1ccc(Cl)cc1	L major viab 99.9
CCCCn1c(-c2ccccc2C)nc2cc3[nH]c(=O)c(C(C)C)nc3cc21	none (no result: Hsp70 activator, L major viab)
Nc1nnc(SCc2ccc(Cl)cc2)s1	none
COc1cc(CNCCc2ccccc2)ccc1OCC(=O)NC(C)(C)C	L major viab 99.0
COc1cccc(C(=O)N/N=c2\sc3ccccc3n2C)c1	HSF1 activator 81
Cc1cc(N2CCC(C)CC2)nc(-c2ccccc2O)n1	none (no result: Hsp70 activator, L major viab)
Cc1cc(C)c(Cc2c(C)nc3c(C(=O)NCc4ccco4)cnn3c2C)c(C)c1	T cruzi repl 59
CN(C)C(=O)N1CCC(C(=O)NCc2ccc(F)cc2Cl)CC1	HSF1 inhib -68.8
Cc1c(NC(=O)C(C)OC(=O)c2ccc([N+](=O)[O-])s2)c(=O)n(-c2ccccc2)n1C (stereo not given)	T cruzi repl 86, L major viab 77
C(=C\c1ccccc1)/C=N/Nc1nc2ccccc2[nH]1	none
C=CCSc1nnc(NC(=O)c2cccc(S(=O)(=O)N(C)c3ccccc3)c2)s1	L major viab 63.2
CCc1cccc2c1Sc1ccccc1CC2N1CCNCC1 (stereo not given)	T cruzi repl 63.9 (no result: Hsp70 activator, L major viab)
CCOC(=O)N1CCN(C(=O)CCS(=O)(=O)c2ccc3c(c2)CC(C)N3C(=O)CC)CC1 (stereo not given)	none (no result: Hsp70 activator, L major viab)
Cc1cccc(S(=O)(=O)c2c(N)n(-c3ccccc3)c3nc4ccccc4nc23)c1	none
CCCn1c(N)c(C(=O)COC(=O)CCNS(=O)(=O)c2ccccc2F)c(=O)[nH]c1=O	none (no result: Hsp70 activator, L major viab)
CCc1ccc(CN2CCC(n3nccc3NC(=O)c3ccccc3)CC2)o1	none (no result: Hsp70 activator, L major viab)
COc1ccc(OC)c(NC(=O)COC(=O)c2c3c(nc4ccccc24)CCCC3)c1	none
CCCCC(=O)Nc1ccccc1CC	none (no result: Hsp70 activator, L major viab)
C=CCN=C1CC(C)(C)CC(=O)/C1=C(/O)CCC(=O)OC	none
CC(C)c1nc(N2CCN(C(=O)c3ccccc3)CC2)c(C#N)c2c1COC(C)(C)C2	L major viab 74
Cc1cc(N2CCN(C)CC2)nc2ccc(NC(=S)NC3CC3)cc12	none
Cc1ccc(OCCOC(=O)CCc2nc3ccccc3c(=O)[nH]2)cc1	none
COc1ccc(-n2c(CCc3ccccc3)nnc2SCC(=O)c2ccc(Cl)cc2)cc1	none
COc1ccc(CNC(=O)NC(C)(C)c2cccc(C(C)(C)NC(=O)NCc3ccc(OC)cc3)c2)cc1	none
